In ChEMBL document CHEMBL1944567, “Synthesis, biological evaluation, and molecular modeling of chalcone derivatives as potent inhibitors of Mycobacterium tuberculosis protein tyrosine phosphatases (PtpA and PtpB)” (J Med Chem, 2012):

Assays:
[1] = molecular target: T1, Low molecular weight protein-tyrosine phosphatase A (Mycobacterium tuberculosis) (UniProt P9WIA1); assay: Inhibition of Mycobacterium tuberculosis PTP-A using p-nitrophenyl phosphate as substrate at 25 uM measured for 10 mins by spectrofluorimetry
T1 sequence (whole entry): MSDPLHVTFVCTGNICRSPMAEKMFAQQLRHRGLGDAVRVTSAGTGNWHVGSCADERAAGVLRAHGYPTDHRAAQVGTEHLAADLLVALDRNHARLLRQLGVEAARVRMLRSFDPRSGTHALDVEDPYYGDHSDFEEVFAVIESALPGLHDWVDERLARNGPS
How it was run: (§1)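 Single-point screen at 25 μM final compound, added from 1.0 × 10−3 M DMSO stock, with recombinant Mtb PtpA or PtpB (0.4 μg/μL final) in 20 mM imidazole pH 7.0 with 40 mM pNPP. Reaction started by adding enzyme. p-Nitrophenol release read at 410 nm every min for 10 min at 37 °C. Residual activity was taken from the absorbance difference between 6 and 2 min; two experiments, each in triplicate.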

[2] = molecular target: T2, Phosphotyrosine-protein phosphatase PTPB (Mycobacterium tuberculosis) (UniProt P96830); assay: Inhibition of Mycobacterium tuberculosis PTP-B using p-nitrophenyl phosphate as substrate at 25 uM measured for 10 mins by spectrofluorimetry; how it was run: as §1
T2 sequence (whole entry): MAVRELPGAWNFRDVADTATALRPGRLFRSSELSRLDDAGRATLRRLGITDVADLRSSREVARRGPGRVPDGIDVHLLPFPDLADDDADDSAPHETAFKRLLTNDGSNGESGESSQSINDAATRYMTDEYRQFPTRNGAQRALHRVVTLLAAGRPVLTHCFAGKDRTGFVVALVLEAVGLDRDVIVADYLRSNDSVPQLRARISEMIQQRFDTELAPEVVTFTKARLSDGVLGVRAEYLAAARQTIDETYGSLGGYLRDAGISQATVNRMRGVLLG

[3] = molecular target: T3, Low molecular weight protein-tyrosine phosphatase A (Mycobacterium tuberculosis, UniProt P9WIA1); assay: Inhibition of Mycobacterium tuberculosis PTP-A using p-nitrophenyl phosphate as substrate measured for 10 mins by spectrofluorimetry
T3 sequence (P9WIA1 whole entry): T1 sequence (whole entry)
How it was run: (§2)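 A410 read each minute over 10 min at 37 °C. Residual activity compared with wells without inhibitor; IC50 by linear regression of % inhibition against concentration. Triplicate, two independent experiments.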

[4] = Solubility of the compound; type: physicochemical
[5] = molecular target: T4, Phosphotyrosine-protein phosphatase PTPB (Mycobacterium tuberculosis, UniProt P96830); assay: Inhibition of Mycobacterium tuberculosis PTP-B using p-nitrophenyl phosphate as substrate measured for 10 mins by spectrofluorimetry; how it was run: as §2
T4 sequence (P96830 whole entry): T2 sequence (whole entry)

[6] = molecular target: T5, Tyrosine-protein phosphatase non-receptor type 1 (Homo sapiens, UniProt P18031); assay: Inhibition of human PTP1B expressed in Escherichia coli BL21 DE3 using p-nitrophenyl phosphate as substrate measured for 10 mins by spectrofluorimetry
T5 sequence (P18031 whole entry): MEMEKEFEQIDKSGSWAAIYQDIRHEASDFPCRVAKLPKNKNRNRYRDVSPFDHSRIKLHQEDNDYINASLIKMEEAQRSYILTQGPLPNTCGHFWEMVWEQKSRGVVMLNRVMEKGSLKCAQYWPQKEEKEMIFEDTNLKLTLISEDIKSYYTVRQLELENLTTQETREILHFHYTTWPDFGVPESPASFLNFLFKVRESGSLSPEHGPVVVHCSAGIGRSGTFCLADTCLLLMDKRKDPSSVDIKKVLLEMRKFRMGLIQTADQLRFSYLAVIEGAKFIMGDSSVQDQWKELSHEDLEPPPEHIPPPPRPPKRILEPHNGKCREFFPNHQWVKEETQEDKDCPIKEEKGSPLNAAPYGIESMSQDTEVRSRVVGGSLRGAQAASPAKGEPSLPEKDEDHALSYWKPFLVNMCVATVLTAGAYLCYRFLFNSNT

[7] = molecular target: T4, Phosphotyrosine-protein phosphatase PTPB; assay: Competitive inhibition of Mycobacterium tuberculosis PTP-B using p-nitrophenyl phosphate as substrate measured for 10 mins by Lineweaver-Burk plot analysis
How it was run: (§3)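 Kinetic mode determined with recombinant Mtb enzyme (PtpA or PtpB) using the screening conditions (20 mM imidazole pH 7.0, 37 °C, A410 read each minute for 10 min) but with pNPP varied over 0.5, 1.5, 3, 6, 8, 10, 15 and 25 mM. At least three inhibitor concentrations in the 5–60 μM range were used. Ki and mechanism were taken from Lineweaver–Burk double-reciprocal plots.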

[8] = Selectivity index, ratio of IC50 for human PTP1B to IC50 for Mycobacterium tuberculosis PTP-A
How it was run: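 Selectivity index calculated as IC50 for human PTP1B divided by IC50 for Mtb PtpA. Both IC50 values came from pNPP hydrolysis assays read at 410 nm for 10 min at 37 °C.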

[9] = molecular target: T3, Low molecular weight protein-tyrosine phosphatase A; assay: Competitive inhibition of Mycobacterium tuberculosis PTP-A using p-nitrophenyl phosphate as substrate measured for 10 mins by Lineweaver-Burk plot analysis; how it was run: as §3
[10] = molecular target: T1, Low molecular weight protein-tyrosine phosphatase A (Mycobacterium tuberculosis); assay: Ratio of IC50 to Ki for Mycobacterium tuberculosis protein tyrosine phosphatase-A

## O=C(/C=C/c1ccc(Cl)cc1)c1ccc2c(c1)OCO2
[1]
  inhibition: 38%
[2]
  inhibition: 0%
[3]
  IC50: 117 µM
[4]
  solubility: soluble

## O=C(/C=C/c1ccc([N+](=O)[O-])cc1)c1ccc2ccccc2c1
[1]
  inhibition: 18%
[2]
  inhibition: 39%
[5]
  IC50: 62 µM
[4]
  solubility: soluble

## O=C(/C=C/c1ccccc1[N+](=O)[O-])c1ccc2c(c1)OCO2
[1]
  inhibition: 0%
[2]
  inhibition: 43%
[5]
  IC50: 81 µM
[4]
  solubility: soluble

## COc1ccc(/C=C/C(=O)c2ccc3c(c2)OCO3)c(OC)c1OC
[1]
  inhibition: 26%
[2]
  inhibition: 9%
[3]
  IC50: 83 µM
[4]
  solubility: soluble

## Cc1ccc(/C=C/C(=O)c2ccc3c(c2)OCO3)o1
[1]
  inhibition: 40%
[2]
  inhibition: 8%
[3]
  IC50: 169 µM
[4]
  solubility: soluble

## COc1ccc(C(=O)/C=C/c2ccc3c(c2)OCO3)c(OC)c1
[1]
  inhibition: 42%
[2]
  inhibition: 0%
[3]
  IC50: 101 µM
[4]
  solubility: soluble

## O=C(/C=C/c1ccc2c(c1)OCO2)c1ccc([N+](=O)[O-])cc1
[1]
  inhibition: 33%
[2]
  inhibition: 34%
[3]
  IC50: 62 µM
[5]
  IC50: 51 µM
[6]
  IC50: 23 µM
[7]
  Ki: 13 µM
[4]
  solubility: soluble

## O=C(/C=C/c1ccc2ccccc2c1)c1ccc(Cl)s1
[1]
  inhibition: 31%
[2]
  inhibition: 49%
[3]
  IC50: 32 µM
[5]
  IC50: 57 µM
[6]
  IC50: 100 µM
[8]
  Ratio IC50: 3.1
[9]
  Ki: 23 µM
[10]
  Ratio: 1.4
[4]
  solubility: soluble

## COc1cccc(OC)c1/C=C/C(=O)c1ccc2ccccc2c1
[1]
  inhibition: 40%
[2]
  inhibition: 24%
[3]
  IC50: 214 µM
[4]
  solubility: soluble

## COc1ccc(C(=O)/C=C/c2ccc(OCc3ccccc3)c(OC)c2)c(OC)c1
[1]
  inhibition: 40%
[2]
  inhibition: 0%
[3]
  IC50: 15 µM
[5]
  IC50: > 100 µM
[6]
  IC50: 263 µM
[8]
  Ratio IC50: 18
[9]
  Ki: 12 µM
[10]
  Ratio: 1.3
[4]
  solubility: soluble

## COc1cc(/C=C/C(=O)c2ccc(-n3ccnc3)cc2)ccc1OCc1ccccc1
[1]
  inhibition: 38%
[2]
  inhibition: 0%
[3]
  IC50: 102 µM
[4]
  solubility: soluble

## O=C(/C=C/c1ccc2ccccc2c1)c1ccc[nH]1
[1]
  inhibition: 16%
[2]
  inhibition: 37%
[5]
  IC50: 81 µM
[4]
  solubility: soluble

## O=C(/C=C/c1ccc2ccccc2c1)c1ccc(-n2ccnc2)cc1
[1]
  inhibition: 40%
[2]
  inhibition: 0%
[3]
  IC50: 100 µM
[4]
  solubility: soluble

## O=C(/C=C/c1cccc2ccccc12)c1ccc2ccccc2c1
[1]
  inhibition: 43%
[2]
  inhibition: 0%
[3]
  IC50: 93 µM
[4]
  solubility: soluble

## O=C(/C=C/c1cccc(C(F)(F)F)c1)c1ccc2c(c1)OCO2
[1]
  inhibition: 41%
[2]
  inhibition: 0%
[3]
  IC50: 155 µM
[4]
  solubility: soluble

## O=C(/C=C/c1ccc(Cl)cc1Cl)c1ccc2ccccc2c1
[1]
  inhibition: 10%
[2]
  inhibition: 47%
[5]
  IC50: 417 µM
[4]
  solubility: soluble

## COc1cc(/C=C/C(=O)c2ccc(Br)cc2)ccc1OCc1ccccc1
[1]
  inhibition: 63%
[2]
  inhibition: 0%
[3]
  IC50: 302 µM
[4]
  solubility: soluble

## O=C(/C=C/c1ccc(-c2cc(C(F)(F)F)ccc2Cl)o1)c1ccc2c(c1)OCO2
[1]
  inhibition: 36%
[2]
  inhibition: 16%
[3]
  IC50: 174 µM
[4]
  solubility: soluble

## O=C(/C=C/c1ccc(C(F)(F)F)cc1)c1ccc2ccccc2c1
[1]
  inhibition: 43%
[2]
  inhibition: 37%
[3]
  IC50: 331 µM
[5]
  IC50: 339 µM
[4]
  solubility: soluble

## COc1ccc(/C=C/C(=O)c2ccc3ccccc3c2)cc1
[1]
  inhibition: 35%
[2]
  inhibition: 0%
[3]
  IC50: 93 µM
[4]
  solubility: soluble

## COc1cc(OC)c(/C=C/C(=O)c2ccc3ccccc3c2)c(OC)c1
[1]
  inhibition: 49%
[2]
  inhibition: 0%
[3]
  IC50: 1660 µM
[4]
  solubility: soluble

## O=C(/C=C/c1ccc2c(c1)OCO2)c1cccc([N+](=O)[O-])c1
[1]
  inhibition: 26%
[2]
  inhibition: 6%
[3]
  IC50: 45 µM
[5]
  IC50: > 100 µM
[6]
  IC50: 107 µM
[8]
  Ratio IC50: 2.4
[9]
  Ki: 29 µM
[10]
  Ratio: 1.5
[4]
  solubility: soluble

## O=C(/C=C/c1ccccc1[N+](=O)[O-])c1ccc2ccccc2c1
[1]
  inhibition: 10%
[2]
  inhibition: 32%
[5]
  IC50: 54 µM
[4]
  solubility: soluble

## O=C(/C=C/c1ccc2ccccc2c1)c1ccc2ccccc2c1
[1]
  inhibition: 39%
[2]
  inhibition: 25%
[3]
  IC50: 93 µM
[4]
  solubility: soluble

## O=C(/C=C/c1ccc(Cl)c(Cl)c1)c1ccc2c(c1)OCO2
[1]
  inhibition: 35%
[2]
  inhibition: 0%
[3]
  IC50: 151 µM
[4]
  solubility: soluble

## O=C(/C=C/c1ccc(Cl)cc1Cl)c1ccc2c(c1)OCO2
[1]
  inhibition: 27%
[2]
  inhibition: 0%
[3]
  IC50: 407 µM
[4]
  solubility: soluble

## Cc1ccc(C(=O)/C=C/c2ccc3ccccc3c2)cc1
[1]
  inhibition: 10%
[2]
  inhibition: 34%
[5]
  IC50: 135 µM
[4]
  solubility: soluble

## COc1ccc2nc(Cl)c(/C=C/C(=O)c3ccc4c(c3)OCO4)cc2c1
[1]
  inhibition: 29%
[2]
  inhibition: 0%
[3]
  IC50: 93 µM
[4]
  solubility: soluble

## O=C(/C=C/c1ccc([N+](=O)[O-])cc1)c1ccc2c(c1)OCO2
[1]
  inhibition: 35%
[2]
  inhibition: 10%
[3]
  IC50: 74 µM
[4]
  solubility: soluble

## Cc1ccc(/C=C/C(=O)c2ccc3ccccc3c2)o1
[1]
  inhibition: 30%
[2]
  inhibition: 0%
[3]
  IC50: 1020 µM
[4]
  solubility: soluble

## O=C(/C=C/c1cccs1)c1ccc2ccccc2c1
[1]
  inhibition: 15%
[2]
  inhibition: 0%
[4]
  solubility: soluble

## O=C(/C=C/c1ccc(Br)cc1)c1ccc2c(c1)OCO2
[1]
  inhibition: 37%
[2]
  inhibition: 9%
[3]
  IC50: 66 µM
[4]
  solubility: soluble

## O=C(/C=C/c1cccc(Cl)c1)c1ccc2ccccc2c1
[1]
  inhibition: 7%
[2]
  inhibition: 0%
[4]
  solubility: soluble

## O=C(O)c1ccc(/C=C/C(=O)c2ccc3ccccc3c2)cc1
[1]
  inhibition: 9%
[2]
  inhibition: 70%
[3]
  IC50: > 100 µM
[5]
  IC50: 12 µM
[6]
  IC50: 3090 µM
[7]
  Ki: 8 µM
[4]
  solubility: soluble

## O=C(/C=C/c1cc(Cl)cc(Cl)c1)c1ccc2c(c1)OCO2
[1]
  inhibition: 14%
[2]
  inhibition: 0%
[4]
  solubility: soluble

## O=C(/C=C/c1cccc([N+](=O)[O-])c1)c1ccc2c(c1)OCO2
[1]
  inhibition: 23%
[2]
  inhibition: 22%
[4]
  solubility: soluble

## O=C(/C=C/c1ccccc1F)c1ccc2c(c1)OCO2
[1]
  inhibition: 9%
[2]
  inhibition: 0%
[4]
  solubility: soluble

## CCCCOc1ccc(/C=C/C(=O)c2ccc3c(c2)OCO3)cc1
[1]
  inhibition: 11%
[2]
  inhibition: 0%
[4]
  solubility: soluble

## O=C(/C=C/c1ccc2ccccc2c1)c1ccc(Br)cc1
[1]
  inhibition: 11%
[2]
  inhibition: 42%
[3]
  IC50: > 50 µM
[5]
  IC50: 25 µM
[6]
  IC50: 29 µM
[7]
  Ki: 10 µM
[4]
  solubility: soluble
